Each block holds one compound with its values, some of them ahead of it.
Assays:
Rattus norvegicus [1] = experiment: Evaluated for the distribution of radioactivity in tissues of female Fischer rats liver after 5 minutes intravenous administration; dose/g, range 0.93-1.20; type: ADME, organism-based; settings: in vivo
Summary of the method: (§1)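 Female Fischer 344 rats (10-12 weeks, 170-200 g), fed ad libitum, got a single iv tail-vein injection under ether anaesthesia of the 125I-labelled cation (2.85-8.38 μCi). The tracer was dissolved in Me2SO, diluted with saline to 1% Me2SO and filtered. At the set times rats were killed by cervical fracture and blood taken by cardiac puncture. Organs were rinsed, blotted, weighed and gamma-counted against injectate standards. Results are %dose/g, mean and range, n=5. Thyroid weight was taken as 7.5 mg/100 g body weight.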

Rattus norvegicus [2] = experiment: Evaluated for the distribution of radioactivity in tissues of female Fischer rats kidneys after 60 minutes intravenous administration; dose/g, range 3.33-4.68; type: ADME, organism-based, Kidney; settings: in vivo, 1 h
Rattus norvegicus [3] = experiment: Evaluated for the distribution of radioactivity in tissues of female Fischer rats lungs after 5 minutes intravenous administration; dose/g, range 1.20-1.52; type: ADME, organism-based, Lung; settings: in vivo; summary of the method: as §1
Rattus norvegicus [4] = experiment: Evaluated for the distribution of radioactivity in tissues of female Fischer rats heart after 5 minutes intravenous administration; dose/g, range 2.72-3.52; type: ADME, organism-based; settings: in vivo
Rattus norvegicus [5] = experiment: Evaluated for the distribution of radioactivity in tissues of female Fischer rats liver after 60 minutes intravenous administration; dose/g, range 0.14-0.19; type: ADME, organism-based; settings: in vivo, 1 h; summary of the method: as §1
Rattus norvegicus [6] = experiment: Evaluated for the distribution of radioactivity in tissues of female Fischer rats heart after 60 minutes intravenous administration; dose/g, range 2.88-4.32; type: ADME, organism-based; settings: in vivo, 1 h
Rattus norvegicus [7] = experiment: Evaluated for the distribution of radioactivity in tissues of female Fischer rats lungs after 60 minutes intravenous administration; dose/g, range 0.97-1.54; type: ADME, organism-based, Lung; settings: in vivo, 1 h; summary of the method: as §1
Rattus norvegicus [8] = experiment: Evaluated for the distribution of radioactivity in tissues of female Fischer rats blood after 5 minutes intravenous administration; dose/g, range 0.44-0.52; type: ADME, organism-based; settings: in vivo
Rattus norvegicus [9] = experiment: Evaluated for the distribution of radioactivity in tissues of female Fischer rats blood after 60 minutes intravenous administration; dose/g, range 0.16-0.21; type: ADME, organism-based; settings: in vivo, 1 h
Rattus norvegicus [10] = experiment: Evaluated for the distribution of radioactivity in tissues of female Fischer rats heart after 30 minutes intravenous administration; dose/g, range 2.47-2.96; type: ADME, organism-based; settings: in vivo, 0.5 h
Rattus norvegicus [11] = experiment: Evaluated for the distribution of radioactivity in tissues of female Fischer rats liver after 30 minutes intravenous administration.; dose/g, range 0.23-0.29; type: ADME, organism-based; settings: in vivo, 0.5 h
Rattus norvegicus [12] = experiment: Evaluated for the distribution of radioactivity in tissues of female Fischer rats lungs after 30 minutes intravenous administration; dose/g, range 1.07-1.30; type: ADME, organism-based, Lung; settings: in vivo, 0.5 h; summary of the method: as §1
Rattus norvegicus [13] = experiment: Evaluated for the distribution of radioactivity in tissues of female Fischer rats kidneys after 5 minutes intravenous administration; dose/g, range 9.87-11.9; type: ADME, organism-based, Kidney; settings: in vivo
Rattus norvegicus [14] = experiment: Evaluated for the distribution of radioactivity in tissues of female Fischer rats thyroid after 5 minutes intravenous administration; dose/g, range 29-36; type: ADME, organism-based, Thyroid gland; settings: in vivo; summary of the method: as §1
Rattus norvegicus [15] = experiment: Evaluated for the distribution of radioactivity in tissues of female Fischer rats thyroid after 60 minutes intravenous administration; dose/g, range 55-102; type: ADME, organism-based, Thyroid gland; settings: in vivo, 1 h; summary of the method: as §1
Rattus norvegicus [16] = experiment: Evaluated for the distribution of radioactivity in tissues of female Fischer rats thyroid after 30 minutes intravenous administration; dose/g, range 33-60; type: ADME, organism-based, Thyroid gland; settings: in vivo, 0.5 h; summary of the method: as §1
Rattus norvegicus [17] = experiment: Evaluated for the distribution of radioactivity in tissues of female Fischer rats kidneys after 30 minutes intravenous administration; dose/g, range 6.28-7.41; type: ADME, organism-based, Kidney; settings: in vivo, 0.5 h
Rattus norvegicus [18] = experiment: Evaluated for the distribution of radioactivity in tissues of female Fischer rats blood after 30 minutes intravenous administration; dose/g, range 0.25-0.32; type: ADME, organism-based; settings: in vivo, 0.5 h
Rattus norvegicus [19] = experiment: Evaluated for the distribution of radioactivity in tissues of female Fischer rats blood after 5 minutes intravenous administration; dose/g, range 0.32-0.46; type: ADME, organism-based; settings: in vivo
Rattus norvegicus [20] = experiment: Evaluated for the distribution of radioactivity in tissues of female Fischer rats liver after 60 minutes intravenous administration; dose/g, range 0.15-0.19; type: ADME, organism-based; settings: in vivo, 1 h; summary of the method: as §1
Rattus norvegicus [21] = experiment: Evaluated for the distribution of radioactivity in tissues of female Fischer rats kidneys after 5 minutes intravenous administration; dose/g, range 11.7-14.6; type: ADME, organism-based, Kidney; settings: in vivo
Rattus norvegicus [22] = experiment: Evaluated for the distribution of radioactivity in tissues of female Fischer rats kidneys after 60 minutes intravenous administration; dose/g, range 5.02-6.57; type: ADME, organism-based, Kidney; settings: in vivo, 1 h
Rattus norvegicus [23] = experiment: Evaluated for the distribution of radioactivity in tissues of female Fischer rats lungs after 60 minutes intravenous administration; dose/g, range 0.94-1.36; type: ADME, organism-based, Lung; settings: in vivo, 1 h; summary of the method: as §1
Rattus norvegicus [24] = experiment: Evaluated for the distribution of radioactivity in tissues of female Fischer rats heart after 30 minutes intravenous administration; dose/g, range 2.67-3.69; type: ADME, organism-based; settings: in vivo, 0.5 h
Rattus norvegicus [25] = experiment: Evaluated for the distribution of radioactivity in tissues of female Fischer rats liver after 5 minutes intravenous administration; dose/g, range 1.06-1.70; type: ADME, organism-based; settings: in vivo; summary of the method: as §1
Rattus norvegicus [26] = experiment: Evaluated for the distribution of radioactivity in tissues of female Fischer rats thyroid after 5 minutes intravenous administration; dose/g, range 16-32; type: ADME, organism-based, Thyroid gland; settings: in vivo; summary of the method: as §1
Rattus norvegicus [27] = experiment: Evaluated for the distribution of radioactivity in tissues of female Fischer rats thyroid after 60 minutes intravenous administration; dose/g, range 32-43; type: ADME, organism-based, Thyroid gland; settings: in vivo, 1 h; summary of the method: as §1
Rattus norvegicus [28] = experiment: Evaluated for the distribution of radioactivity in tissues of female Fischer rats lungs after 5 minutes intravenous administration; dose/g, range 1.18-1.44; type: ADME, organism-based, Lung; settings: in vivo; summary of the method: as §1
Rattus norvegicus [29] = experiment: Evaluated for the distribution of radioactivity in tissues of female Fischer rats liver after 30 minutes intravenous administration; dose/g, range 0.22-0.30; type: ADME, organism-based; settings: in vivo, 0.5 h
Rattus norvegicus [30] = experiment: Evaluated for the distribution of radioactivity in tissues of female Fischer rats kidneys after 30 minutes intravenous administration; dose/g, range 6.47-10.2; type: ADME, organism-based, Kidney; settings: in vivo, 0.5 h
Rattus norvegicus [31] = experiment: Evaluated for the distribution of radioactivity in tissues of female Fischer rats blood after 30 minutes intravenous administration; dose/g, range 0.18-0.24; type: ADME, organism-based; settings: in vivo, 0.5 h
Rattus norvegicus [32] = experiment: Evaluated for the distribution of radioactivity in tissues of female Fischer rats heart after 60 minutes intravenous administration; dose/g, range 3.21-3.92; type: ADME, organism-based; settings: in vivo, 1 h
Rattus norvegicus [33] = experiment: Evaluated for the distribution of radioactivity in tissues of female Fischer rats thyroid after 30 minutes intravenous administration; dose/g, range 29-44; type: ADME, organism-based, Thyroid gland; settings: in vivo, 0.5 h; summary of the method: as §1
Rattus norvegicus [34] = experiment: Evaluated for the distribution of radioactivity in tissues of female Fischer rats blood after 60 minutes intravenous administration; dose/g, range 0.15-0.20; type: ADME, organism-based; settings: in vivo, 1 h
Rattus norvegicus [35] = experiment: Evaluated for the distribution of radioactivity in tissues of female Fischer rats lungs after 30 minutes intravenous administration; dose/g, range 1.12-1.39; type: ADME, organism-based, Lung; settings: in vivo, 0.5 h; summary of the method: as §1
Rattus norvegicus [36] = experiment: Evaluated for the distribution of radioactivity in tissues of female Fischer rats heart after 5 minutes intravenous administration; dose/g, range 2.82-3.86; type: ADME, organism-based; settings: in vivo

- Distribution (Rattus norvegicus [1]): 1.06%
- Distribution (Rattus norvegicus [2]): 4.15%
- Distribution (Rattus norvegicus [3]): 1.31%
- Distribution (Rattus norvegicus [4]): 2.99%
- Distribution (Rattus norvegicus [5]): 0.17%
- Distribution (Rattus norvegicus [6]): 3.42%
- Distribution (Rattus norvegicus [7]): 1.16%
- Distribution (Rattus norvegicus [8]): 0.47%
- Distribution (Rattus norvegicus [9]): 0.19%
- Distribution (Rattus norvegicus [10]): 2.67%
- Distribution (Rattus norvegicus [11]): 0.25%
- Distribution (Rattus norvegicus [12]): 1.2%
- Distribution (Rattus norvegicus [13]): 11.06%
- Distribution (Rattus norvegicus [14]): 31%
- Distribution (Rattus norvegicus [15]): 71%
- Distribution (Rattus norvegicus [16]): 45%
- Distribution (Rattus norvegicus [17]): 6.89%
- Distribution (Rattus norvegicus [18]): 0.28%
Structure (SMILES): I/C=C/CCC[P+](C1CCCCC1)(C1CCCCC1)C1CCCCC1.[I-]

- Distribution (Rattus norvegicus [19]): 0.37%
- Distribution (Rattus norvegicus [20]): 0.17%
- Distribution (Rattus norvegicus [21]): 13.07%
- Distribution (Rattus norvegicus [22]): 5.66%
- Distribution (Rattus norvegicus [23]): 1.15%
- Distribution (Rattus norvegicus [24]): 3.17%
- Distribution (Rattus norvegicus [25]): 1.39%
- Distribution (Rattus norvegicus [26]): 25%
- Distribution (Rattus norvegicus [27]): 39%
- Distribution (Rattus norvegicus [28]): 1.32%
- Distribution (Rattus norvegicus [29]): 0.26%
- Distribution (Rattus norvegicus [30]): 8.41%
- Distribution (Rattus norvegicus [31]): 0.2%
- Distribution (Rattus norvegicus [32]): 3.47%
- Distribution (Rattus norvegicus [33]): 38%
- Distribution (Rattus norvegicus [34]): 0.17%
- Distribution (Rattus norvegicus [35]): 1.24%
- Distribution (Rattus norvegicus [36]): 3.44%
Structure (SMILES): I/C=C/CCC[P+](c1ccccc1)(C1CCCCC1)C1CCCCC1.[I-]
